Activity calls are given as the source filed them. No cut-off for these calls is given here.
Columns and labels:
HT-29 [1] = experiment: Induction of ROS generation in human HT-29 cells at 2.5 uM after 2 to 6 hrs by DCF-DA staining based fluorescence assay; type: functional, cell-based
In short: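 HT29 cells treated two days after seeding, then loaded with 50 µM DCF-DA for 15 min at 37°C. Cells trypsinized, washed and resuspended in PBS, and 30 000 cells/sample read by flow cytometry (FL-1). Expressed as % of DMSO-treated cells; […] for 1 h served as positive control. Triplicates from three independent experiments.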

HT-29 [2] = experiment: Induction of GCL expression in human HT-29 cells at 1.5 uM after 4 hrs by Western blotting method; type: functional
In short: (§1)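 HT29 whole-cell lysates in Hepes/KOH pH 7.5 with EDTA, KCl, NP40, DTT, protease inhibitors; 50 µg protein on 10–15% SDS-PAGE, nitrocellulose, overnight 4°C primary antibody (GCL 1:500, HO-1 1:1000), HRP secondary, chemiluminescence. Bands normalized to GAPDH (1:10 000), DMSO ratio set at 1.00; representative of three independent experiments.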

HT-29 [3] = experiment: Induction of NQO1 expression in human HT-29 cells at 6.4 uM after 6 hrs by Western blotting method; type: functional
In short: (§2)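 Whole-cell lysates from treated HT29 cells in pH 7.5 Hepes/KOH buffer with EDTA, KCl, Igepal, DTT and protease inhibitors. 50 µg protein run on 10-15% SDS-PAGE and transferred to nitrocellulose. Probed overnight at 4°C with anti-HO-1 (1:1 000), anti-NQO1 (1:1 000) or anti-GCL (1:500), then HRP secondary for 45 min and chemiluminescence. Bands normalized to GAPDH (1:10 000), with the DMSO ratio set to 1.00. Representative of three experiments.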

HT-29 [4] = experiment: Induction of GCL expression in human HT-29 cells at 6.4 uM after 24 hrs by Western blotting method; type: functional; in short: as §1
HT-29 [5] = experiment: Induction of NQO1 expression in human HT-29 cells at 10 uM after 24 hrs by Western blotting method; type: functional; in short: as §2
HT-29 [6] = experiment: Induction of HO1 expression in human HT-29 cells at 3.8 uM after 6 hrs by Western blotting method; type: functional; in short: as §1

## COc1ccc(/C=C2\S/C(=N\c3nc(-c4ccc(Cl)cc4)cs3)NC2=O)cc1
HT-29 [1]
  Activity: inactive

## CN(C)c1ccc(/C=C2\S/C(=N\c3csc(-c4ccc(Cl)cc4)c3)NC2=O)cc1
HT-29 [2]
  fold change (FC): 0.96

## Cc1ccc(/C=C2\S/C(=N\c3csc(-c4ccc(Cl)cc4)c3)NC2=O)cc1
HT-29 [3]
  fold change (FC): 1.86
HT-29 [4]
  fold change (FC): 0.97

## COc1ccc(/C=C2\S/C(=N\c3csc(-c4ccc(Cl)cc4)c3)NC2=O)cc1OC
HT-29 [5]
  fold change (FC): 0.9

## COc1ccc(/C=C2\S/C(=N\c3csc(-c4ccc(Cl)cc4)c3)NC2=O)cc1
HT-29 [6]
  fold change (FC): 1

Source: ChEMBL document CHEMBL3414496, “Synthesis and biological evaluation of novel 2-heteroarylimino-1,3-thiazolidin-4-ones as potential anti-tumor agents” (Eur J Med Chem, 2015)
